Assay results gathered from unrelated publications.
Lines come from different studies, so protocols differ.
Effect on: cell growth or viability

Compound | cell line | assay | conditions | quantity | value
CNCCC(=O)Nc1ccccc1/N=c1\cc(-c2ccc3nc(N)oc3c2)oc2ccccc12 | NCI-H1975 | CCK-8 | 1 µM | inhibition | 43%
CCCCNC(=O)Nc1nc2cc(-c3ccc4ncn(Cc5ccccc5)c(=O)c4c3)ccc2s1 | NCI-H1975 | MTT | 72 h | IC50 | 7.57 µM
Cc1ccc(C(=O)Nc2ccc(-c3ccc4ncn(Cc5ccccc5)c(=O)c4c3)cn2)cc1 | NCI-H1975 | CCK-8 | 72 h | IC50 | > 10 µM
C[C@H](N)C(=O)Nc1ccccc1/N=c1\cc(-c2ccc3c(c2)OCO3)oc2ccccc12 | NCI-H1975 | CCK-8 | 1 µM | inhibition | 1.32%
CCCCCCCCCCCCCCCCCCOc1cccc(CC(=O)OCCC[N+](C)(C)C)c1 | NCI-H322M | SRB | 10 µM | inhibition | 4.07%
CCCCn1cnc2ccc(-c3ccc(NC(=O)C4CCCCC4)nc3)cc2c1=O | NCI-H1975 | CCK-8 | 72 h | IC50 | 1.6 µM
COc1ccc2oc(-c3ccc4nc(N)oc4c3)c/c(=N\c3ccccc3NC(=O)CCN)c2c1 | NCI-H1975 | CCK-8 | 1 µM | inhibition | 49.8%
CCCCn1cnc2ccc(-c3ccc(NC(=O)Nc4ccc(F)cc4)nc3)cc2c1=O | NCI-H1975 | CCK-8 | 72 h | IC50 | 1.41 µM
CC(=O)O[C@H]1C(=O)[C@@]2(C)[C@H]([C@H](OC(=O)c3ccccc3)[C@]3(O)C[C@H](OC(=O)[C@H](O)[C@@H](NC(=O)c4ccccc4)c4ccccc4)C(C)=C1C3(C)C)[C@]1(OC(C)=O)CO[C@@H]1C[C@@H]2O | NCI-H1975 | MTT | 72 h | IC50 | 0.072 µM
CCCC(C)C(=O)Nc1ccc(-c2ccc3ncn(CCC)c(=O)c3c2)cn1 (stereo not shown) | NCI-H1975 | CCK-8 | 72 h | IC50 | 2.76 µM
CCCCCCCCCCCCCCCCCCOc1cccc(CC(=O)OCC[N+]2(C)CCOCC2)c1 | NCI-H322M | SRB | 10 µM | inhibition | 1.47%
C[C@H](N)C(=O)Nc1ccccc1/N=c1\cc(-c2ccc3c(c2)OCCO3)oc2cc(F)ccc12 | NCI-H1975 | CCK-8 | 1 µM | inhibition | -0.65%
O=C(Nc1nc2cc(-c3ccc4ncn(Cc5ccccc5)c(=O)c4c3)ccc2s1)c1ccccc1 | NCI-H1975 | MTT | 72 h | IC50 | > 20 µM
CCCCn1cnc2ccc(-c3ccc(NC(=O)Nc4ccc(OC)cc4)nc3)cc2c1=O | NCI-H1975 | CCK-8 | 72 h | IC50 | > 10 µM
O=C(Nc1nc2cc(-c3ccc4ncn(Cc5ccccc5)c(=O)c4c3)ccc2s1)NC1CCCCC1 | NCI-H1975 | MTT | 72 h | IC50 | > 20 µM
NCC(=O)Nc1ccccc1/N=c1\cc(-c2ccc3c(c2)OCCO3)oc2ccccc12 | NCI-H1975 | CCK-8 | 1 µM | inhibition | 0.57%
CCCCC(=O)Nc1ccc(-c2ccc3ncn(CCC(C)C)c(=O)c3c2)cn1 | NCI-H1975 | CCK-8 | 72 h | IC50 | 0.54 µM
COCCC(=O)Nc1ccccc1/N=c1\cc(-c2ccc3c(c2)OCO3)oc2ccccc12 | NCI-H1975 | CCK-8 | 1 µM | inhibition | 3.84%
CCCCn1cnc2ccc(-c3ccc4sc(NC(=O)Nc5ccc(F)cc5)nc4c3)cc2c1=O | NCI-H1975 | MTT | 72 h | IC50 | 0.69 µM
